Test results reported in ChEMBL document CHEMBL3108769, “Development of 1,8-naphthalimides as clathrin inhibitors” (J Med Chem, 2014).
Activity calls are given as the source filed them. No cut-off for these calls is given here.

How the values were obtained:
[1] = molecular target: T1, Clathrin heavy chain 1 (Homo sapiens, UniProt Q00610); test: Inhibition of recombinant GST-tagged clathrin heavy chain (unknown origin) at 100 uM after 1 hr by ELISA
[2] = system: U2OS; test: Inhibition of clathrin in human U2OS cells assessed as texas red-Tf endocytosis incubated 30 mins prior to texas red-Tf addition measured after 8 mins; type: cell-based
Method in brief: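 U2OS cells preincubated 30 min with inhibitor (1 to 300 μM) or vehicle, then 4 μg/mL Tf-A594 added for 8 min at 37 °C. Uptake quantified by automated imaging and analysis, ~1200 cells per point. IC50 fitted; reported as mean ±95% CI from three wells.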

[3] = organism: Ovis aries; test: Inhibition of phosphotidylserine-stimulated sheep brain dynamin 1 GTPase activity assessed as inhibition of phosphate release from GTP at 100 uM after 30 mins by malachite green reagent method
[4] = organism: Ovis aries; settings: 300 uM
[5] = Inhibition of phosphotidylserine-stimulated sheep brain dynamin 1 GTPase activity assessed as inhibition of phosphate release from GTP after 30 mins by malachite green reagent method; design: species or system Ovis aries
Method in brief: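 Native dynamin I purified from sheep brain (peripheral membrane fraction, GST-Amph2-SH3-sepharose affinity). Dynamin (20 nM) stimulated by 4 μg/mL sonicated phosphatidylserine with compound for 30 min at 37 °C. Buffer: 5 mM Tris-HCl pH 7.4, 10 mM NaCl, 2 mM Mg2+, 1 μg/mL leupeptin, 0.1 mM PMSF, 0.3 mM GTP. Phosphate release read by malachite green.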

[6] = molecular target: T1, Clathrin heavy chain 1; test: Inhibition of recombinant GST-tagged clathrin heavy chain (unknown origin) after 1 hr by ELISA

T1 sequence (Q00610 whole entry): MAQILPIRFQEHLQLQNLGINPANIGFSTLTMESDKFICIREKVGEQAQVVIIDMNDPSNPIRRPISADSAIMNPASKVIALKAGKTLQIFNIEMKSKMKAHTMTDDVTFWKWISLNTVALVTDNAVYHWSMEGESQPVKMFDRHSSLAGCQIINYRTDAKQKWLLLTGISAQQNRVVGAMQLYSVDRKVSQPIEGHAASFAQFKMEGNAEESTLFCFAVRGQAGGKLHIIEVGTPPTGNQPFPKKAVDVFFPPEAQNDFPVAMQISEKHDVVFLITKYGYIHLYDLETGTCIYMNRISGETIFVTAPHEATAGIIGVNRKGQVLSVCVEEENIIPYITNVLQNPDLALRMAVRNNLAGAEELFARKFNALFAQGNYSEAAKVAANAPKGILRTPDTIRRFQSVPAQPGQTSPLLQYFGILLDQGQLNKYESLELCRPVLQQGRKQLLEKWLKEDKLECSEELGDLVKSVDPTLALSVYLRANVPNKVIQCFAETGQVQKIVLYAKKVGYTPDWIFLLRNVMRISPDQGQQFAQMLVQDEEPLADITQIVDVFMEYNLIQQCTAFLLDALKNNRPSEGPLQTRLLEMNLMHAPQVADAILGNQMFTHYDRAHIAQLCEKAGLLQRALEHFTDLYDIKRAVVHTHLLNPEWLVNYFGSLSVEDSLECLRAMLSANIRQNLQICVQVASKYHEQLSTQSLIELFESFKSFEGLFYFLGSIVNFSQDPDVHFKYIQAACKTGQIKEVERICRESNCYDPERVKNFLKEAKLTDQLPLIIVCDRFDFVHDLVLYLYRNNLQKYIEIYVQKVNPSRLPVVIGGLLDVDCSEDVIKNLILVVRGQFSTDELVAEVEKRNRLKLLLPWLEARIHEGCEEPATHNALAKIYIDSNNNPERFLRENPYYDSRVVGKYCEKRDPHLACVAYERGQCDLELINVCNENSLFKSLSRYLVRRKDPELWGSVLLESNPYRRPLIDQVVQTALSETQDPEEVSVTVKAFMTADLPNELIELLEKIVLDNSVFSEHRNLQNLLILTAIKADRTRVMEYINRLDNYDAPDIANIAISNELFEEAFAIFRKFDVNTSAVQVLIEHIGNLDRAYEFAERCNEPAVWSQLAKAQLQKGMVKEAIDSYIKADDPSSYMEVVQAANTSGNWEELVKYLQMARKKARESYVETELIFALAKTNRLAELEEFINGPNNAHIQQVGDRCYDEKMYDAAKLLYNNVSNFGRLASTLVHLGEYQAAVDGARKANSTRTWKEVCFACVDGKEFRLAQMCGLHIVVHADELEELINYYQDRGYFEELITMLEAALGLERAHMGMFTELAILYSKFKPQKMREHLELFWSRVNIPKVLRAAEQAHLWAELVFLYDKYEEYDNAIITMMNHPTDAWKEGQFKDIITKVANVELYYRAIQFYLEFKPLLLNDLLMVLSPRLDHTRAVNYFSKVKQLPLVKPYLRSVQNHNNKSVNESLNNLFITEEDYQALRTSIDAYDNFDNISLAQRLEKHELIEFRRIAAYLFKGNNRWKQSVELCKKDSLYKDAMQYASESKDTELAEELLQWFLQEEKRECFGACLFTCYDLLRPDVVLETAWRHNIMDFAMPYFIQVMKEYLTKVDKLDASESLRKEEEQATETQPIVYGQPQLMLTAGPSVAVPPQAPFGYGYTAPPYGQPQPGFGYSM

Row | SMILES | inhibition [1] | inhibition [2] | other results
1 | Nc1ccc(CN2C(=O)c3cccc4c(S(=O)(=O)O)ccc(c34)C2=O)cc1 | inactive |  | 
2 | Nc1ccc(CN2C(=O)c3cccc4c(Cl)ccc(c34)C2=O)cc1 | inactive |  | 
3 | Cc1ccc(CN2C(=O)c3cccc4cc(S(=O)(=O)O)cc(c34)C2=O)cc1 |  | inactive | inhibition [4]: inactive
4 | O=C(O)c1ccc(CN2C(=O)c3cccc4cc(S(=O)(=O)O)cc(c34)C2=O)cc1 |  | inactive | IC50 [5]: 185 µM
5 | Nc1ccc(CN2C(=O)c3cccc4c([N+](=O)[O-])ccc(c34)C2=O)cc1 | inactive |  | 
6 | O=C1c2cccc3cc(S(=O)(=O)O)cc(c23)C(=O)N1Cc1ccc(F)cc1 |  | inactive | IC50 [5]: 306 µM
7 | Nc1cccc(CN2C(=O)c3cccc4cc(S(=O)(=O)O)cc(c34)C2=O)c1 |  | inactive | IC50 [5]: 264 µM
8 | Nc1ccc(CN2C(=O)c3cccc4cc(N)cc(c34)C2=O)cc1 | inactive |  | 
9 | O=C1c2cccc3cc(S(=O)(=O)O)cc(c23)C(=O)N1Cc1ccccc1 |  | inactive | inhibition [4]: inactive
10 | Nc1ccc(CN2C(=O)c3cccc4cc(S(=O)(=O)O)cc(c34)C2=O)cc1 |  | inactive | inhibition [3]: inactive
11 | O=C1c2cccc3cc(S(=O)(=O)O)cc(c23)C(=O)N1Cc1ccc(Br)cc1 |  | inactive | inhibition [4]: inactive
12 | Nc1ccc(CN2C(=O)c3cccc4c(Br)ccc(c34)C2=O)cc1 | inactive |  | 
13 | CCCN1C(=O)c2cccc3c(N)c(S(=O)(=O)O)cc(c23)C1=O |  |  | IC50 [6]: 120 µM
14 | O=C1c2cccc3cc(S(=O)(=O)O)cc(c23)C(=O)N1Cc1ccc(O)cc1 |  | inactive | inhibition [4]: inactive
15 | CN(C)c1ccc(CN2C(=O)c3cccc4cc(S(=O)(=O)O)cc(c34)C2=O)cc1 |  | inactive | inhibition [4]: inactive
16 | Nc1ccccc1CN1C(=O)c2cccc3cc(S(=O)(=O)O)cc(c23)C1=O |  | inactive | IC50 [5]: 108 µM
17 | O=C1c2cccc3cc(S(=O)(=O)O)cc(c23)C(=O)N1Cc1ccc(Cl)cc1 |  | inactive | IC50 [5]: 111 µM
18 | Nc1ccc(CN2C(=O)c3cccc4cc([N+](=O)[O-])cc(c34)C2=O)cc1 | inactive |  | 
19 | COc1ccc(CN2C(=O)c3cccc4cc(S(=O)(=O)O)cc(c34)C2=O)cc1 |  | inactive | inhibition [4]: inactive

Continued, in another order:

Row | inhibition [1] | SMILES | inhibition [2] | other results
20 | inactive | Nc1ccc(N2C(=O)c3cccc4cc(S(=O)(=O)O)cc(c34)C2=O)cc1 | inactive | inhibition [3]: inactive
21 | inactive | Nc1ccc(CN2C(=O)c3cccc4cc(Br)cc(c34)C2=O)cc1 |  | 
22 | inactive | COc1cc2c3c(cccc3c1)C(=O)N(Cc1ccc(N)cc1)C2=O |  | 
23 | inactive | Nc1ccc(CN2C(=O)c3cc([N+](=O)[O-])cc4cc([N+](=O)[O-])cc(c34)C2=O)cc1 |  | 
24 | inactive | O=C1c2cccc3cc(S(=O)(=O)O)cc(c23)C(=O)N1Cc1ccc([N+](=O)[O-])cc1 | inactive | IC50 [5]: 49 µM
25 | inactive | Nc1ccc(CN2C(=O)c3cccc4c(N)ccc(c34)C2=O)cc1 |  | 
26 | inactive | Nc1ccc(CN2C(=O)c3cccc4cc(O)cc(c34)C2=O)cc1 |  | 
27 | inactive | Nc1ccc(CN2C(=O)c3cccc4cccc(c34)C2=O)cc1 |  | 
